Measurements gathered from unrelated publications.
Compare with care: the assays were run in different laboratories.
KIT D816V: Mast/stem cell growth factor receptor Kit (KIT, Homo sapiens, UniProt P10721, D816V)
KIT A829P: Mast/stem cell growth factor receptor Kit (KIT, Homo sapiens, UniProt P10721, A829P)
KIT T670I/V559D: Mast/stem cell growth factor receptor Kit (KIT, Homo sapiens, UniProt P10721, T670I/V559D)
KIT: Mast/stem cell growth factor receptor Kit (KIT, Homo sapiens, UniProt P10721)
KIT autoinhibited: Mast/stem cell growth factor receptor Kit, autoinhibited (KIT, Homo sapiens, UniProt P10721)
KIT D816H: Mast/stem cell growth factor receptor Kit (KIT, Homo sapiens, UniProt P10721, D816H)
KIT V559D/V654A: Mast/stem cell growth factor receptor Kit (KIT, Homo sapiens, UniProt P10721, V559D/V654A)

| SMILES | target | effect on | technique | concentration | remaining binding |
| --- | --- | --- | --- | --- | --- |
| Cc1cnn2ncc(-c3ccnc(N(C)C)n3)c2c1 | Mast/stem cell growth factor receptor Kit (KIT, Homo sapiens, UniProt P10721, L576P) | binding |  | 1 µM | 100% |
| COc1ncc2cc3ccccc3nc2c1C#N | Mast/stem cell growth factor receptor Kit (KIT, Homo sapiens, UniProt P10721, V559D) | cell-free assay | competition with immobilised ligand | 5 µM | 94% |
| CCC(=O)N[C@H]1CC[C@@H](C(=O)N(C)c2ccc(-c3nc4ccccc4o3)cc2)C1 | KIT D816V | cell-free assay | competition with immobilised ligand | 1 µM | 86% |
| O=C(c1ccc(Nc2nccc(-c3cc4ccccc4s3)n2)cc1)N1CCC(N2CCCC2)CC1 | KIT A829P | binding | competition with immobilised ligand | 1 µM | 31% |
| O=C(Nc1cccnn1)N1CCC(=Cc2cccc(Oc3ccc(C(F)(F)F)cn3)c2)CC1 | KIT A829P | cell-free assay | competition with immobilised ligand | 1 µM | 96% |
| O=C(NCCCN1CCOCC1)c1ccc(Nc2nccc(-c3cc4ccccc4s3)n2)cc1 | KIT T670I/V559D | binding | competition with immobilised ligand | 1 µM | 29% |
| Cc1nc(NC(=O)N2CCC[C@H]2C(N)=O)sc1-c1ccnc(C(C)(C)C(F)(F)F)c1 | KIT | binding | competition with immobilised ligand | 10 µM | 100% |
| CN(c1nccc(-c2cnn3ncccc23)n1)C1CC1 | KIT D816V | binding |  | 1 µM | 85% |
| CN(C)C(=O)Cn1cc(-c2nc(C3(c4ccc(-c5cnc(N)nc5)cc4)CC3)no2)cn1 | KIT A829P | cell-free assay | competition with immobilised ligand | 1 µM | 93% |
| O=C(Nc1c[nH]nc1C(=O)NC1CCNCC1)c1cc(F)cc(F)c1 | KIT T670I/V559D | binding | competition with immobilised ligand | 1 µM | 100% |
| CCN1CCN(Cc2ccc(C(=O)Nc3ccc(C)c(Oc4ccc5c(c4)CC(=O)N5)c3)cc2C(F)(F)F)CC1 | KIT | binding | competition with immobilised ligand | 1 µM | 0.85% |
| c1cncc(-c2cccc(Nc3nccc(NC4CCCCC4)n3)c2)c1 | KIT D816V | binding | competition with immobilised ligand | 10 µM | 0.75% |
| O=C(c1ccc(Nc2ncc(Cl)c(-c3ccc(Cl)s3)n2)cc1)N1CCC(N2CCCC2)CC1 | KIT autoinhibited | binding | competition with immobilised ligand | 1 µM | 7.2% |
| C[C@@H]1CN(c2ccc3ncc(-c4ccc5[nH]nc(C6CC6)c5c4)n3n2)C[C@H](C)O1 | KIT | binding | competition with immobilised ligand | 50 nM | 96% |
| CO[C@@H](C)c1c(Nc2ccc([C@@H](N(C)C(=O)C3CCS(=O)(=O)CC3)C(F)(F)F)cc2)cnc2cc(Cl)nn12 | KIT T670I/V559D | cell-free assay | competition with immobilised ligand | 1 µM | 82% |
| O=C(NCC1CCOCC1)c1n[nH]cc1NC(=O)c1c(F)cccc1F | KIT D816V | binding | competition with immobilised ligand | 1 µM | 100% |
| COc1cnc(Nc2cccc(S(N)(=O)=O)c2)nc1N1CCN(c2ccccc2)C(=O)C1 | KIT D816V | binding | competition with immobilised ligand | 1 µM | 90% |
| O=C(NCCCN1CCOCC1)c1ccc(Nc2ncc(Cl)c(-c3ccc(Cl)s3)n2)cc1 | KIT T670I/V559D | binding | competition with immobilised ligand | 1 µM | 2.3% |

| SMILES | target | effect on | technique | concentration | remaining binding |
| --- | --- | --- | --- | --- | --- |
| F[C@@H]1CCN(c2nccc(-c3cnn4ncccc34)n2)C1 | KIT D816V | binding |  | 1 µM | 100% |
| CNC(=O)[C@@H]1CC[C@@H](n2c(-c3ccc4cnccc4c3)nc3ccc(C(=O)NCc4cccc(C(N)=O)c4)cc32)C1 | KIT A829P | binding | competition with immobilised ligand | 1 µM | 100% |
| Cc1cnc(Nc2ccc(C(=O)N3CCC(N4CCCC4)CC3)cc2)nc1-c1cc2ccccc2s1 | KIT D816H | binding | competition with immobilised ligand | 1 µM | 7.8% |
| COc1ccc2c(c1)O[C@@H](c1ccc(OC)c(OC)c1)C[C@H]2NC(=O)C1(c2ccc3c(c2)OC(F)(F)O3)CC1 | KIT A829P | cell-free assay | competition with immobilised ligand | 1 µM | 75% |
| c1cnn2ncc(-c3ccnc(N4CCC45COC5)n3)c2c1 | KIT A829P | binding |  | 1 µM | 61% |
| Cc1cc(NC(=O)c2cccc(S(F)(F)(F)(F)F)c2)cc(-n2ccn3nc(-c4cccnc4)cc23)c1 | KIT A829P | cell-free assay | competition with immobilised ligand | 1 µM | 100% |
| C[C@@H](c1ccc(-n2cnc3c(N)ncnc32)cc1)N1CCc2nn(C)c(Cc3ccccc3)c2C1=O | KIT V559D/V654A | binding | competition with immobilised ligand | 0.1 µM | 78% |
| N[C@H]1CCN(c2nccc(-c3cnn4ncccc34)n2)C1 | KIT autoinhibited | binding |  | 1 µM | 0% |
| COc1cnc(Nc2cccc(S(N)(=O)=O)c2)nc1N1CCN(c2ccccc2)CC1 | KIT V559D/V654A | binding | competition with immobilised ligand | 1 µM | 97% |
| C[C@@H]1CCN(c2nccc(-c3cnn4ncccc34)n2)C1 | KIT | binding |  | 1 µM | 100% |
| O=C(NCc1ncc(C(F)(F)F)cc1Cl)c1ccc2c(c1)C1(CCS(=O)(=O)CC1)[C@H](C1CC1)N2S(=O)(=O)c1ccc(F)cc1 | KIT | cell-free assay | competition with immobilised ligand | 1 µM | 100% |
| C=CC(=O)N1CCC(C(=O)NCC(=O)N2CCN(c3nc(-c4cnc(N)nc4C(F)F)nc(N4CCOCC4)n3)CC2)CC1 | KIT D816H | binding | competition with immobilised ligand | 1 µM | 100% |
| Nc1ncc2c(n1)-c1c([nH]c3ccc(C#CC4CC4)cc13)CCCC2 | KIT D816V | binding | competition with immobilised ligand | 1 µM | 100% |
| O=C(O)[C@H]1[C@H](Cn2nnc3ccccc3c2=O)CC[C@@H]1C(=O)c1ccc(OCCC2CCOCC2)cc1 | KIT D816H | cell-free assay | competition with immobilised ligand | 1 µM | 80% |
| CN1CCN(c2ccc(Nc3nccc(-c4cccc([N+](=O)[O-])c4)n3)cc2C(F)(F)F)CC1 | KIT T670I/V559D | binding |  | 10 µM | 0.15% |
| O=C(c1ccc(Nc2ncc(Cl)c(-c3cc4ccccc4s3)n2)cc1)N1CCC(N2CCCC2)CC1 | KIT V559D/V654A | binding | competition with immobilised ligand | 1 µM | 50% |
| CN(C)c1nccc(-c2cnc3ncccn23)n1 | KIT T670I/V559D | binding |  | 1 µM | 92% |
| CN1CCN(c2ccc(Nc3nccc(-c4ccccc4)n3)cc2C(F)(F)F)CC1 | KIT T670I/V559D | binding |  | 10 µM | 0.15% |
